Measurements: ChEMBL document CHEMBL2390926, “Identification of novel FLT3 kinase inhibitors” (Eur J Med Chem, 2013)
The source made the active and inactive calls. The rule behind the calls is not given here.

How the values were obtained:
MOLM-13 = experiment: Cytotoxicity against human MOLM13 cells after 72 hrs by plate reader analysis; assay type: functional, cell-based; details: MOLM-13, 72 h
[1] = Cytotoxicity against mouse BA/F3 cells transfected with FLT3-ITD after 24 hrs by plate reader analysis; details: BaF3, 24 h
[2] = biological target: T1, Ephrin type-A receptor 1 (Homo sapiens) (UniProt P21709); experiment: Inhibition of EPHA1 (unknown origin) transfected in mouse Ba/F3 cells at 1 uM after 24 hrs; assay type: cell-based; details: BaF3
T1 sequence (whole entry): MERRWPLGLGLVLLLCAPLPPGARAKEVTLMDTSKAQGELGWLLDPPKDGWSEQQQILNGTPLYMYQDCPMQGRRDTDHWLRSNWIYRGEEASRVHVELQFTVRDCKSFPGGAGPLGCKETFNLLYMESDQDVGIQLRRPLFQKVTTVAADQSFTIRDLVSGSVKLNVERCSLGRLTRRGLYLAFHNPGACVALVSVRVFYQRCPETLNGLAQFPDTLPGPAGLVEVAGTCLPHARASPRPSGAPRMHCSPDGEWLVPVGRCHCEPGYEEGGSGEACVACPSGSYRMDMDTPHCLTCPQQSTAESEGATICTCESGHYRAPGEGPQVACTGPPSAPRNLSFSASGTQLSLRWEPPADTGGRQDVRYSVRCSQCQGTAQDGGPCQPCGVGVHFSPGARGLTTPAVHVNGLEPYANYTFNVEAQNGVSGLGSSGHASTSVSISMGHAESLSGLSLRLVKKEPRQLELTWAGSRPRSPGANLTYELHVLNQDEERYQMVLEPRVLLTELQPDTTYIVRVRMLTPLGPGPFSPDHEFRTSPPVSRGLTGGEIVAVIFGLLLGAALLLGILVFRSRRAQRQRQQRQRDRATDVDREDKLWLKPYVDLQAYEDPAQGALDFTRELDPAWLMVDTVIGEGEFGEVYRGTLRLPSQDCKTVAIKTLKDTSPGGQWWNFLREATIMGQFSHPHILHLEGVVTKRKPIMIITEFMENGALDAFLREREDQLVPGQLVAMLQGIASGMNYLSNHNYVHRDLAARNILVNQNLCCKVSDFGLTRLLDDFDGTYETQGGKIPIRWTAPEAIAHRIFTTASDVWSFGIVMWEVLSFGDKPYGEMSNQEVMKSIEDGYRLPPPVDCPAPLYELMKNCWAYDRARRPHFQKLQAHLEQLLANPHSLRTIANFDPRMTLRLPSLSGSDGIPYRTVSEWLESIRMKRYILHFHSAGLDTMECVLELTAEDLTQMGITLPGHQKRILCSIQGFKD
How it was run: (§1)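 Kinase specificity panel: each Ba/F3 line transformed with one of 24 tyrosine kinases depends on that kinase to grow. Cells were given compound at 1 or 5 µM for 24 h, with DMSO as comparator. Percentage growth was read by ATP-lite luminescence and reported as mean ± SEM.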

[3] = biological target: NT-3 growth factor receptor (Homo sapiens) (UniProt Q16288); experiment: Inhibition of NTRK3 (unknown origin) transfected in mouse Ba/F3 cells at 1 uM after 24 hrs; assay type: cell-based; details: BaF3
[4] = biological target: Tyrosine-protein kinase receptor UFO (Homo sapiens) (UniProt P30530); experiment: Inhibition of AXL (unknown origin) transfected in mouse Ba/F3 cells at 1 uM after 24 hrs; assay type: cell-based; details: BaF3; how it was run: as §1
[5] = biological target: Tyrosine-protein kinase Fyn (Homo sapiens) (UniProt P06241); experiment: Inhibition of FYN (unknown origin) transfected in mouse Ba/F3 cells at 1 uM after 24 hrs; assay type: cell-based; details: BaF3; how it was run: as §1
[6] = biological target: Epidermal growth factor receptor (Homo sapiens) (UniProt P00533); experiment: Inhibition of EGFR (unknown origin) transfected in mouse Ba/F3 cells at 1 uM after 24 hrs; assay type: cell-based; details: BaF3; how it was run: as §1
[7] = biological target: Tyrosine-protein kinase HCK (Homo sapiens) (UniProt P08631); experiment: Inhibition of HCK (unknown origin) transfected in mouse Ba/F3 cells at 1 uM after 24 hrs; assay type: cell-based; details: BaF3; how it was run: as §1
[8] = biological target: Vascular endothelial growth factor receptor 3 (Homo sapiens) (UniProt P35916); experiment: Inhibition of FLT4 (unknown origin) transfected in mouse Ba/F3 cells at 1 uM after 24 hrs; assay type: cell-based; details: BaF3; how it was run: as §1
[9] = biological target: Tyrosine-protein kinase Yes (Homo sapiens) (UniProt P07947); experiment: Inhibition of YES (unknown origin) transfected in mouse Ba/F3 cells at 1 uM after 24 hrs; assay type: cell-based; details: BaF3
[10] = biological target: Ephrin type-A receptor 5 (Homo sapiens) (UniProt P54756); experiment: Inhibition of EPHA5 (unknown origin) transfected in mouse Ba/F3 cells at 1 uM after 24 hrs; assay type: cell-based; details: BaF3; how it was run: as §1
[11] = biological target: Proto-oncogene tyrosine-protein kinase ROS (Homo sapiens) (UniProt P08922); experiment: Inhibition of ROS1 (unknown origin) transfected in mouse Ba/F3 cells at 1 uM after 24 hrs; assay type: cell-based; details: BaF3
[12] = biological target: Tyrosine-protein kinase ABL2 (Homo sapiens) (UniProt P42684); experiment: Inhibition of ABL2 (unknown origin) transfected in mouse Ba/F3 cells at 1 uM after 24 hrs; assay type: cell-based; details: BaF3; how it was run: as §1
[13] = biological target: T2, Tyrosine-protein kinase Mer (Homo sapiens) (UniProt Q12866); experiment: Inhibition of MERTK (unknown origin) transfected in mouse Ba/F3 cells at 1 uM after 24 hrs; assay type: cell-based; details: BaF3
T2 sequence (whole entry): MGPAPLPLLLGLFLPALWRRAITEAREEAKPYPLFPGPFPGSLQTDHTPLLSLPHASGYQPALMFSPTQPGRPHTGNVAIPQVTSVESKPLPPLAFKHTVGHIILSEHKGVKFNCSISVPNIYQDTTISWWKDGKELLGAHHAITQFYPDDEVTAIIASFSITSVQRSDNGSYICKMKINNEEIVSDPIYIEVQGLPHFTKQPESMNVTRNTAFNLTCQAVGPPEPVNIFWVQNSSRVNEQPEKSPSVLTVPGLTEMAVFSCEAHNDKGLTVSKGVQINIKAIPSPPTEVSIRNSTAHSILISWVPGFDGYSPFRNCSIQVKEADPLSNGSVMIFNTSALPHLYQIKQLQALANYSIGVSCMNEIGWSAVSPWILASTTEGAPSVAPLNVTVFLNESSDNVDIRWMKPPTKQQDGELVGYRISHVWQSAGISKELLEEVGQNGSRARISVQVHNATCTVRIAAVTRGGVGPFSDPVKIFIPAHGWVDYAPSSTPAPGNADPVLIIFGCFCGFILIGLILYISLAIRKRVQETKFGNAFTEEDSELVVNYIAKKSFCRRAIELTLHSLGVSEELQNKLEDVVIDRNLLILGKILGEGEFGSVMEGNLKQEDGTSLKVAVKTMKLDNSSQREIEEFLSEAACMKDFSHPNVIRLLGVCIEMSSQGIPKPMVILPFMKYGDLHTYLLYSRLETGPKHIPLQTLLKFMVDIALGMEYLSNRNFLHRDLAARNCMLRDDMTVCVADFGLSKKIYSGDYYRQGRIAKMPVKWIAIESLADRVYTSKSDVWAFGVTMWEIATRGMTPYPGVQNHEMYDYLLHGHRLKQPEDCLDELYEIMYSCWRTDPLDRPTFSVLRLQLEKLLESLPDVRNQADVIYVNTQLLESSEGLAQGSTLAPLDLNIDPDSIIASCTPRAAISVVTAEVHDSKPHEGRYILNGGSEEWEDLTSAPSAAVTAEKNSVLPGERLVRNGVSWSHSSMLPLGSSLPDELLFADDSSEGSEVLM

Sequence of Ephrin type-A receptor 5 (Homo sapiens) (P54756 whole entry): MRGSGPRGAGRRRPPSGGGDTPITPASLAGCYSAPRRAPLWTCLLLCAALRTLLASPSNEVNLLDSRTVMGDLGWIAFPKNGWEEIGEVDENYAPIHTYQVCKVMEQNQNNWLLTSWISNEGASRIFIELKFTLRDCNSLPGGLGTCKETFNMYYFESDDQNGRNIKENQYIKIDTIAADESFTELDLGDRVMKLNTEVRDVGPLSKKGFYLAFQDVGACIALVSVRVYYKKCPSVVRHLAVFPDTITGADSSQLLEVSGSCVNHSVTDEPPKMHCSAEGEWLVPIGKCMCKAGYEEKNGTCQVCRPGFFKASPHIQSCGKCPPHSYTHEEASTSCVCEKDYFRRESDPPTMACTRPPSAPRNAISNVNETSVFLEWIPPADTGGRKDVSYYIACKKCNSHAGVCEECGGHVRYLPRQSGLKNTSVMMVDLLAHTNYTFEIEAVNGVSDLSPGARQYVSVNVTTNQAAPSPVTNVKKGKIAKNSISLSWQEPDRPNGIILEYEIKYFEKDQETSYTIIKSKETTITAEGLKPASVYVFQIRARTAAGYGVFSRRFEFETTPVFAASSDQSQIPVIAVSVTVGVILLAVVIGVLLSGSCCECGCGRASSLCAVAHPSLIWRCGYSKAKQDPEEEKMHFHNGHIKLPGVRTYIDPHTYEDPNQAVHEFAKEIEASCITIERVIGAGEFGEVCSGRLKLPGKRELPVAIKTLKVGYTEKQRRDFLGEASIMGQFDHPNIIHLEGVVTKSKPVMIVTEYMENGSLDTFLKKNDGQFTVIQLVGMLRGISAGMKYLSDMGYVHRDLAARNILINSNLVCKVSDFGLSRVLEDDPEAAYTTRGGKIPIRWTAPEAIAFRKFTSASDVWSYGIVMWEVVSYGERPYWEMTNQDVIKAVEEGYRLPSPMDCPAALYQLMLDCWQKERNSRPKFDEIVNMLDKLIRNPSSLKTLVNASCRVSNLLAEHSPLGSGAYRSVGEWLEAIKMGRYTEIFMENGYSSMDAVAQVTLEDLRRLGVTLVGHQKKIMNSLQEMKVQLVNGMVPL
Sequence of Vascular endothelial growth factor receptor 3 (Homo sapiens) (P35916 whole entry): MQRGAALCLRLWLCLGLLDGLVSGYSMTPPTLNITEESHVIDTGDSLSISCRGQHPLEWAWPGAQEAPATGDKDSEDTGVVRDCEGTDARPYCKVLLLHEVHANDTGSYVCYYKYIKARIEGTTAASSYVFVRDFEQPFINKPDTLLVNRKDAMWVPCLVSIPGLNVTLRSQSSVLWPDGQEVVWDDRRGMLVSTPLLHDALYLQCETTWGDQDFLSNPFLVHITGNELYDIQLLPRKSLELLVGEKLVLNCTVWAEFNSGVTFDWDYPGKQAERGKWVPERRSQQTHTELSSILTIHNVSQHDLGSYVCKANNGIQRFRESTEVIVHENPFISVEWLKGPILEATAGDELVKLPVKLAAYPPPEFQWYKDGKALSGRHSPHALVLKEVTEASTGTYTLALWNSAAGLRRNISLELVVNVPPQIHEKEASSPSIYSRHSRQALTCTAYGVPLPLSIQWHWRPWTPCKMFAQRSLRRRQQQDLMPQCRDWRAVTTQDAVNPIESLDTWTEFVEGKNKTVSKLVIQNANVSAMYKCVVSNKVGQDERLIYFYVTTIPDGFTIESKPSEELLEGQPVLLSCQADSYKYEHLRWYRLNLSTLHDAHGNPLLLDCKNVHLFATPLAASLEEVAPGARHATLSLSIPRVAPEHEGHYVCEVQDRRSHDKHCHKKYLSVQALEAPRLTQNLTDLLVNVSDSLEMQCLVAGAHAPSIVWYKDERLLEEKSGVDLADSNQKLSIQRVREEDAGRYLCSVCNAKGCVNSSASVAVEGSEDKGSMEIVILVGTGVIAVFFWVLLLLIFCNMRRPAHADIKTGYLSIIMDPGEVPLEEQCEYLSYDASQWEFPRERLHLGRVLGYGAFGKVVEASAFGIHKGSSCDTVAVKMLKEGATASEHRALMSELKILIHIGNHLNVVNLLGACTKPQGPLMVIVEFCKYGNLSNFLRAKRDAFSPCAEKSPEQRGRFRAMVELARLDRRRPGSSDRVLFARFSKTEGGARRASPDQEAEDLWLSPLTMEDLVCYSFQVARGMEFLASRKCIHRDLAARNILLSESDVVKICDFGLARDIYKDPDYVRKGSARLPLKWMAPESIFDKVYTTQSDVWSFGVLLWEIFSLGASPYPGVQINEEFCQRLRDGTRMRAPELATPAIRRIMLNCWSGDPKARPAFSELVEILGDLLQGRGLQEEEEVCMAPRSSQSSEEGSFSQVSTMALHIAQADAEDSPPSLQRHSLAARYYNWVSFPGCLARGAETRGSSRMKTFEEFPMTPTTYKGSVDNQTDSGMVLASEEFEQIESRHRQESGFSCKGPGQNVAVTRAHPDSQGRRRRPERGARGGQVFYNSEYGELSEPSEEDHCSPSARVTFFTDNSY
Sequence of Tyrosine-protein kinase Fyn (Homo sapiens) (P06241 2-537 limits assumed): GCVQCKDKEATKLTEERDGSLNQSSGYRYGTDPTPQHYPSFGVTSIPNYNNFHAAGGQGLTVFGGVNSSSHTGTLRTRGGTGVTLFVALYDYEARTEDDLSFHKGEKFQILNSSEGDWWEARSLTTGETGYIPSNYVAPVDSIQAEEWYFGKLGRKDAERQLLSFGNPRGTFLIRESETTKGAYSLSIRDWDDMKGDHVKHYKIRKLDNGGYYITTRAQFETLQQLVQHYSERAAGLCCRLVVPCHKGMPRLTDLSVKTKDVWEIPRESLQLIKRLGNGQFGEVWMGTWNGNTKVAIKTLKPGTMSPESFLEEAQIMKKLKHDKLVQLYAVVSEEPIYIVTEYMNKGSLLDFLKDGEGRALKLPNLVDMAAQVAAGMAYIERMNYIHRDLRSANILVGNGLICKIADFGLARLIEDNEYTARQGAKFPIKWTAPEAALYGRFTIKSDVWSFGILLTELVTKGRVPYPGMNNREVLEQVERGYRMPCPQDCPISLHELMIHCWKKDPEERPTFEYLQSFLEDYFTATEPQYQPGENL
Sequence of Tyrosine-protein kinase HCK (Homo sapiens) (P08631 2-526 limits assumed): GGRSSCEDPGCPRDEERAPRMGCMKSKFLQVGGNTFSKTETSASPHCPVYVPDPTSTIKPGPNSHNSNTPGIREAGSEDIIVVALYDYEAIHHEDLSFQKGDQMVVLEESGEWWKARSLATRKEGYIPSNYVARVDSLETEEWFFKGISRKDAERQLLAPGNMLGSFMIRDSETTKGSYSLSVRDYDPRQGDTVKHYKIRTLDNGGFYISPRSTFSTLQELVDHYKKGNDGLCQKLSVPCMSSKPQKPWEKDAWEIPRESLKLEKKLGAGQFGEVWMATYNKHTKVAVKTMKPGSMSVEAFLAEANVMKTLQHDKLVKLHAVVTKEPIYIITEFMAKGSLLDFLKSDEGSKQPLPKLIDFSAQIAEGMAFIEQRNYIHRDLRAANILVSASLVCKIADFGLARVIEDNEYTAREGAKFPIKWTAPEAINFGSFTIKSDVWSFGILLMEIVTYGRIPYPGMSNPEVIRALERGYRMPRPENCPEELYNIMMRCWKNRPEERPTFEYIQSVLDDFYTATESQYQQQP
Sequence of Epidermal growth factor receptor (Homo sapiens) (P00533 whole entry): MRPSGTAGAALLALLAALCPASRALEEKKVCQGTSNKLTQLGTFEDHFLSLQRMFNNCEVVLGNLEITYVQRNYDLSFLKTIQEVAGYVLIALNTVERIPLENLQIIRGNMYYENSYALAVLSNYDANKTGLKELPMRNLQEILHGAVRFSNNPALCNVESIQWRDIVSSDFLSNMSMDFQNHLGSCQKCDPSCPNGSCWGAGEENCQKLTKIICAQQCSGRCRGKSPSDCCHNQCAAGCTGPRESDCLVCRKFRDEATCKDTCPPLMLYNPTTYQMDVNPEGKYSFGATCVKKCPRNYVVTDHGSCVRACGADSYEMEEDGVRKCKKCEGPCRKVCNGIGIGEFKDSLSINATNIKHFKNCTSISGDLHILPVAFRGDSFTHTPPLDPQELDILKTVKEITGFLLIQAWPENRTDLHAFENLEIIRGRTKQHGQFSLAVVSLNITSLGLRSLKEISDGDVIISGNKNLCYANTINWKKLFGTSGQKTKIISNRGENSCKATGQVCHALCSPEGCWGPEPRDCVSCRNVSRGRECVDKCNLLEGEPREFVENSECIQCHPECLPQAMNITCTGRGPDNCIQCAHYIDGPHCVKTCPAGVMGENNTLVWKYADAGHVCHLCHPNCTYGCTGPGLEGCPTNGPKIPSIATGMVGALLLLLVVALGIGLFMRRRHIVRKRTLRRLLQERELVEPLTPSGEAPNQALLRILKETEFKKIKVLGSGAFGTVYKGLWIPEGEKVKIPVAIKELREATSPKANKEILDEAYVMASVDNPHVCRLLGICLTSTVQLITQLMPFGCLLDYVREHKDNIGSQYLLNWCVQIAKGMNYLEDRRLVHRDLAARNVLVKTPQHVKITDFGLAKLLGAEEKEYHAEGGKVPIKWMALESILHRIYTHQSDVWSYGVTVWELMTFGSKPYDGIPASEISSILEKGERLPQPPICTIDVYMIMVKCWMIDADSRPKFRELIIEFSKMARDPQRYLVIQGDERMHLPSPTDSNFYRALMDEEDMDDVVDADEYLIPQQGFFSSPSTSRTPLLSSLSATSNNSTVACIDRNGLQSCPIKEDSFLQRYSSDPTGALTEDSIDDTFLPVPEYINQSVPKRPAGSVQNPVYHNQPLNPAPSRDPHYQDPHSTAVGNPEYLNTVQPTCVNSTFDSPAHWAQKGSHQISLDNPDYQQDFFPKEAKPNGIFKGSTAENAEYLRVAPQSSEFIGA

| Compound | inhibition [2] | inhibition [3] | inhibition [4] | inhibition [5] | inhibition [6] | inhibition [7] | inhibition [8] | inhibition [9] | inhibition [10] | inhibition [11] | inhibition [12] | inhibition [13] | EC50 (MOLM-13) [nM] | EC50 [1] [nM] |
| --- | --- | --- | --- | --- | --- | --- | --- | --- | --- | --- | --- | --- | --- | --- |
| Cc1ccc(-n2cnc3cc(Nc4nnc(C)c5ccccc45)ccc32)cc1 | – | – | – | – | – | – | – | – | – | – | – | – | 332 | 717 |
| Fc1ccc(-c2n[nH]cc2-c2ccncc2)cc1Cl | – | – | – | – | – | – | – | – | – | – | – | – | 258 | 405 |

Second part, led by results:

| inhibition [2] | inhibition [3] | inhibition [4] | inhibition [5] | inhibition [6] | inhibition [7] | inhibition [8] | inhibition [9] | inhibition [10] | inhibition [11] | inhibition [12] | inhibition [13] | Compound | EC50 (MOLM-13) [nM] | EC50 [1] [nM] |
| --- | --- | --- | --- | --- | --- | --- | --- | --- | --- | --- | --- | --- | --- | --- |
| inactive | inactive | inactive | inactive | inactive | inactive | inactive | inactive | inactive | inactive | inactive | inactive | Cc1cccc(C(=O)Nc2cc(-c3ccc(F)cc3)n[nH]2)c1 | 630 | 296 |
| inactive | inactive | inactive | inactive | inactive | inactive | inactive | inactive | inactive | inactive | inactive | inactive | COc1ccc(C(=O)Nc2cc(-c3ccccc3)[nH]n2)cc1 | 292 | 36 |
| inactive | inactive | inactive | inactive | inactive | inactive | inactive | inactive | inactive | inactive | inactive | inactive | Cc1ccc(-c2cc(NC(=O)c3ccc(F)cc3)[nH]n2)cc1 | 612 | 138 |
